Assays:
[1] = system: YB5 cells (silenced CMV-GFP); assay: GFP reactivation in YB5 measured by flow cytometry; type: cell-based, human; settings: for GFP reactivation by GSK-3 inhibitors: YB5, multiple doses, single exposure for four days
YB5 cells [2] = assay: Time-course RNA-seq in YB5; type: cell-based, human; settings: after excluding genes downregulated at 2hr/4hr
YB5 cells [3] = assay: qPCR of hypermethylated silenced genes in YB5; type: cell-based, human; settings: for reactivation of SYNE1 and MGMT: YB5, 24hr treatment, qPCR
GSK-3α = GSK-3α (Homo sapiens, UniProt P49840); assay: Kinome screening of 250 kinases at 1μM; type: biochemical
GSK-3α, sequence (P49840 whole entry): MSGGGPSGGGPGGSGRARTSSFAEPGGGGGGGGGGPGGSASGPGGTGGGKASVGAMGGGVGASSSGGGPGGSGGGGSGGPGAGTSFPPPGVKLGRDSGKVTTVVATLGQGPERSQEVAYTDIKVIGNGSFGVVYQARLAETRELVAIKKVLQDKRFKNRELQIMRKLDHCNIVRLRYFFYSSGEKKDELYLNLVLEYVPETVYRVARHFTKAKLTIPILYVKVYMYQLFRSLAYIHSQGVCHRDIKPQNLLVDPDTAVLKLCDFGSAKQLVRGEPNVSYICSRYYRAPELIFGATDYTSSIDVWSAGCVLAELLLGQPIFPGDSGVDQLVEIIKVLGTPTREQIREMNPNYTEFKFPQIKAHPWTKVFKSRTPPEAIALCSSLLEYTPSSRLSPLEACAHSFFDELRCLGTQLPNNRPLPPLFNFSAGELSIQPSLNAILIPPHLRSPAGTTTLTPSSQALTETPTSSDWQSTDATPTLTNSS
Procedure, shortened: (§1)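 Kinase assays were run by a contract lab on a microfluidic mobility-shift platform. Each target kinase was incubated with fluorescently labelled substrate and test compound in a standardized reaction mixture.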

HL60 cell line = assay: HL60 differentiation; type: cell-based, human; settings: single dose exposure for four days
Procedure, shortened: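 HL60 cells received one dose 24 h after seeding, drug-free medium on day 3, and analysis on day 4. Cells were washed and stained with PI plus FITC-CD11b or isotype IgG, then read on a Guava flow cytometer. Positive controls were 1μM ATRA and 1.25% DMSO.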

CDK1/2 substrates = assay: Western Blot of CDK substrates after MC180295 treatment; type: cell-based; settings: 2hrs treatment
YB5 = assay: Cell cycle analysis by propidium iodide staining; type: cell-based, human; settings: four days after single exposure
Procedure, shortened: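 YB5 cells received a single drug dose 24 h after seeding, with drug-free medium replaced three days later. They were analysed four days after treatment by propidium iodide staining and FACSCalibur flow cytometry. Sub-G1 fraction was taken as the apoptotic proportion. N=3.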

panel of 250 kinases = assay: Kinome screening of 250 kinases at 1μM; type: biochemical, human
Procedure, shortened: as §1

[4] = system: cancer cell lines vs normal lung fibroblast (IMR90); assay: Anti-proliferation assay; type: cell-based, human; settings: four days after one-time exposure; 5μM HH1 or 0.1μM MC180295
Procedure, shortened: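 Cells seeded in 96-well plates at 40% confluency. Medium refreshed next day, test compound added directly, then cultured two more days at 37°C. Drug-free medium on day four. Cells trypsinised on day 5, mixed 1:1 with trypan blue and counted on an automated counter. Each sample counted at least three times and averaged; triplicate wells per condition.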

GSK-3β = GSK-3β (Homo sapiens, UniProt P49841); assay: Kinome screening of 250 kinases at 1μM; type: biochemical
GSK-3β, sequence (P49841 whole entry): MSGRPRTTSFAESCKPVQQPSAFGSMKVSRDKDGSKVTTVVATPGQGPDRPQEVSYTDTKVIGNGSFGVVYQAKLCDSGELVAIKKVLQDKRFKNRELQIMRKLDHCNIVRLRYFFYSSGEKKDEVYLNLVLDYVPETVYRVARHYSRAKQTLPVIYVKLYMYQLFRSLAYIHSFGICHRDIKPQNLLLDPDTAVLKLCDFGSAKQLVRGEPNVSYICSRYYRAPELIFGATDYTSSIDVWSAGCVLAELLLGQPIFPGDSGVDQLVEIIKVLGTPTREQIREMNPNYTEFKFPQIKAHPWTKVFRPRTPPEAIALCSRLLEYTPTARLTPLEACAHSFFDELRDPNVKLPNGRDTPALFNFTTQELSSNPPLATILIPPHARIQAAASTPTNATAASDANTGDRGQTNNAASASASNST
Procedure, shortened: as §1

YB5 and HCT116 = assay: Soft agar colony formation assay; type: cell-based, human; settings: single dose pre-exposure for four days
Procedure, shortened: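 Cells were pretreated with a range of test compound concentrations, kept in drug for two more days, and switched to drug-free medium the day before seeding (four days total). 1000 cells were plated in Noble agar with 2x medium (20% FBS, 2% penicillin/streptomycin). Plates were grown two weeks at 37°C, then stained with 0.005% crystal violet in 10% EtOH.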

SW48-luc cells = assay: i.p. SW48-luc model in NSG mice; type: in vivo
Procedure, shortened: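 SW48 cells transfected with ffluc2-eGFP, GFP-positive cells sorted one week later and expanded. Cells injected i.p. into male and female age- and gender-matched NSG mice. Once tumour burden was seen by bioluminescence, mice randomised to 5–20mg/kg test compound or solvent i.p. every other day (3 vehicle, 5 treated). Imaged 5 min after i.p. D-luciferin. Endpoint: natural death or ascites; survival by log-rank (Mantel-Cox).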

CDK9/CyclinT1 = CDK9/CyclinT1 (Homo sapiens, UniProt P50750); assay: Isotope kinase activity assay with recombinant CDK9/CyclinT1 and BRG1; type: biochemical; settings: 1μM inhibitor, 32γ-ATP
CDK9/CyclinT1, sequence (P50750 whole entry): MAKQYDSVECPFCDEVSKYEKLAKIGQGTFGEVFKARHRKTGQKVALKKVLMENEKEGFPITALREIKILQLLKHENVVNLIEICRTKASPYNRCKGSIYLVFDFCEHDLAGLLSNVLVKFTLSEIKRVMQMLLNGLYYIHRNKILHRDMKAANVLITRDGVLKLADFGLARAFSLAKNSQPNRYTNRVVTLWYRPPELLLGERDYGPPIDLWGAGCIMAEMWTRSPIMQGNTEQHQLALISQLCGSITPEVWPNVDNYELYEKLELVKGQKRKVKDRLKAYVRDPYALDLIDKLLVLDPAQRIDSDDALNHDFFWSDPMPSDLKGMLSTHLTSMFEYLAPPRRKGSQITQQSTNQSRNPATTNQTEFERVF
CDK9/CyclinT1, sequence (O60563 whole entry partner): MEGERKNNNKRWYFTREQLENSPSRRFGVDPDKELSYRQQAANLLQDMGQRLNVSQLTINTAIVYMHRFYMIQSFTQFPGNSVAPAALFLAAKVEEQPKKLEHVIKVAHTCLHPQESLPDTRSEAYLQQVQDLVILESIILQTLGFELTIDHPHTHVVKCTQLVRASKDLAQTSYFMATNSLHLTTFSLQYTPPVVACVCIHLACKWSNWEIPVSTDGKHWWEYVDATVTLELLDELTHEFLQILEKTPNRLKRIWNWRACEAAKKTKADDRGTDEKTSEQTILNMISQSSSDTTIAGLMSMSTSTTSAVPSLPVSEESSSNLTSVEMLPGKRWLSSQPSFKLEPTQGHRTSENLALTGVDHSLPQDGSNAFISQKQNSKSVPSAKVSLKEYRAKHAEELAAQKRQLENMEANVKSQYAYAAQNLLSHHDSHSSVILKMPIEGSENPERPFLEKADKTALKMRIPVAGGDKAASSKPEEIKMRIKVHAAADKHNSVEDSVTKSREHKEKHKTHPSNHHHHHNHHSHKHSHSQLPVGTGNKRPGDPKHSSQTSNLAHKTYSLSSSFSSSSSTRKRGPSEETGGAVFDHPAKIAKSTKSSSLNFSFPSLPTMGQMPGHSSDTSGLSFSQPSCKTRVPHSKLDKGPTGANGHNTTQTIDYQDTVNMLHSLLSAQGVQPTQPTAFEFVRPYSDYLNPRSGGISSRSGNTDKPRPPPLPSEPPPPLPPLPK
Procedure, shortened: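 Recombinant active full-length CDK9/Cyclin T1 (1.2 μg) pre-incubated 15 min with or without 1μM test compound. Purified BRG1 (0.8 μg) then added, 1 hr at 30 °C in KAS buffer containing 5μCi/μl 32γ-ATP. Reaction stopped by heating at 65 °C for 5 min.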

SW48 = assay: s.c. SW48 xenograft model in NSG mice; type: in vivo
Procedure, shortened: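 2×10^6 SW48 cells injected s.c. into the flank of randomly assigned, gender-matched 8–10-week-old NSG mice. Once tumours were palpable, 20mg/kg test compound or vehicle given i.p. every other day, for 10 weeks. Tumour size measured by caliper (mean+SEM, Student's t-test); survival recorded in days.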

substrates of CDK4/6 = assay: Western Blot of CDK substrates after MC180295 treatment; type: cell-based; settings: 2hrs treatment
[5] = system: GFP and GLDC expression in tumors; assay: Pharmacodynamics study in NSG mice; type: in vivo; settings: two-week every other day treatment, qPCR
Procedure, shortened: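 Six gender-matched 8–10-week-old NSG mice randomised to vehicle or drug. 2×10^6 cells injected into the flank. 20mg/kg test compound given i.p. every other day for two weeks, starting when tumours were palpable 9 days after engraftment. Tumours homogenised, total mRNA extracted, expression measured by qPCR; N=3, mean+SEM, Student's t-test.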

human T lymphocytes = assay: Humanized PBMC NSG mice; type: in vivo; settings: 10 mg/kg or 20 mg/kg for 14 days
[6] = system: pSer2 of RNAPII CTD (CDK9 target); assay: Western Blot of CDK substrates after MC180295 treatment; type: cell-based; settings: 2hrs treatment
ID8 = assay: ID8-VEGF-Defensin syngeneic ovarian cancer mouse model; type: in vivo
Procedure, shortened: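 Female C57BL/6NHsd mice aged 7–8 weeks were injected i.p. with 2.5×10^5 ID8-VEGF-Defensin mouse ovarian cancer cells. From day 3, test compound (1 or 10 mg/kg) or vehicle (5% DMSO in PBS) was given i.p. every 3 days for the whole experiment. Groups were randomly assigned.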

CDK4 = settings: read-out: IC50 for CDK4; ref Asghar et al., 2015; cited from earlier work
CDK1 = settings: read-out: IC50 for CDK1; ref Asghar et al., 2015; cited from earlier work
CDK9 = settings: read-out: IC50 for CDK9; ref Asghar et al., 2015; cited from earlier work

Which “GFP reactivation by GSK-3 inhibitors” value [1] does the source give for `Cc1c[nH]c(-c2cnc(NCCNc3ccc(C#N)cn3)nc2-c2ccc(Cl)cc2Cl)n1` [CHR99021] here?
The value was “no GFP reactivation”.

For `Nc1ncn([C@H]2C[C@H](O)[C@@H](CO)O2)c(=O)n1` [DAC, decitabine], which “silenced genes (RPKM < 0.31) up” value (YB5 cells [2]) is on record?
The value was 1238 genes.

What about the “time to reactivation of hypermethylated genes” value (YB5 cells [3]; YB5, daily 100nM, for most genes) of the same compound?
Its value is “at least 24 hrs”.

Which “GFP reactivation by GSK-3 inhibitors” value [1] does the source give for `[Cl-].[Li+]` [LiCl] here?
The value was “no GFP reactivation”.

With `Nc1nc(N[C@H]2CC3CCC2C3)sc1C(=O)c1ccccc1[N+](=O)[O-]` (stereo partly drawn) [MC180295, (4-amino-2-(((2S)-bicyclo[2.2.1]heptan-2-yl)amino)thiazol-5-yl)(2-nitrophenyl)methanone] as the compound, how does the “inhibition of GSK-3α” value (GSK-3α) read?
Its value is “inhibited”.

And the “induction of differentiation marker CD11b” value (HL60 cell line)?
Its value is “significant induction”.

And the “effect on CDK1/2 substrates” value (CDK1/2 substrates)?
Its value is “not affected at all”.

What about the cell cycle arrest (YB5) of the same compound?
Its cell cycle arrest is “no cell cycle arrest”.

What about the sub-G1 subpopulation (YB5) of the same compound?
The sub-G1 subpopulation was “an increase in the sub-G1 subpopulation”.

And the “selectivity within the human kinome” value (panel of 250 kinases)?
The value was “highly selective against CDKs”.

And the “reduction of proliferation, cancer cells compared to IMR90” value [4]?
Its value is “more effective in reducing proliferation of cancer cells”.

And the “inhibition of GSK-3β” value (GSK-3β)?
Its value is “inhibited”.

What about the “reduction of colony formation in soft agar” value (YB5 and HCT116) of the same compound?
Its value is 30–80%.

What about the body weights (SW48-luc cells; every other day treatment) of the same compound?
The body weights was “did not affect body weights”.

What about the “survival of the mice” value (SW48-luc cells; i.p. every other day, log-rank test) of the same compound?
Its value is “significantly extend survival”.

And the “phosphorylation of RNA-Pol-ll CTD, BRG1 and CDK9 by CDK9” value (CDK9/CyclinT1)?
The value was “unphosphorylated after CDK9 inhibition”.

What about the mouse survival (SW48; 20mg/kg i.p. qod) of the same compound?
The mouse survival was “improved mouse survival”.

What about the “toxicity as measured by body weight” value (SW48; 20mg/kg qod) of the same compound?
Its value is “without causing overt toxicity”.

And the tumor growth (SW48; 20mg/kg qod)?
The tumor growth was “tumors grew slower”.

What about the “effect on substrates of CDK4/6” value (substrates of CDK4/6) of the same compound?
The value was “only affected at substantially higher doses”.

What about the “reactivation of GFP and GLDC in tumors” value [5] of the same compound?
Its value is “reactivated GFP and GLDC in a dose dependent manner”.

What about the “killing of human T lymphocytes in vivo” value (human T lymphocytes) of the same compound?
Its value is “did not kill human T lymphocytes”.

What about the “ratio of CD4 and CD8 T cells in vivo” value (human T lymphocytes) of the same compound?
The value was “did not affect the ratio of CD4 and CD8 T cells”.

And the “GFP+ cells” value ([1]; YB5, 500nM, four days after single dose)?
The value was ~ 60%.

And the “concentration active for GFP reactivation” value ([1]; YB5, four days after single dose)?
The value was 50 nM.

What about the “dephosphorylation of Ser2 (pSer2)” value [6] of the same compound?
Its value is “dephosphorylated at nanomolar doses”.

Which “effect on GFP activation by CDK9 inhibitors” value ([1]; YB5, 72hr daily pretreatment followed by 24hr co-treatment with HH1 or iCDK9) does the source give for `O=C(/C=C/N1C[C@H]2C[C@@H]1CN2c1ccccn1)c1ccccc1O` [PFI-3] here?
The value was “inhibited GFP activation by CDK9 inhibitors in a dose-dependent manner”.

Which results are given for `CC(C)(C)c1cnc(CSc2cnc(NC(=O)C3CCNCC3)s2)o1` [SNS-032]?
survival (ID8; 10mg/kg): extended survival; tumor burden (ascites fluid) (ID8; 10mg/kg): reduced tumor burden; activated dendritic cells (CD80/CD86+ and CD11c/MHCII+) in the tumor microenvironment (ID8; flow cytometry of ascites): increased populations of activated dendritic cells; immune cells (CD45+) and T cells (CD3+) in the tumor microenvironment (ID8; flow cytometry of ascites): increased populations of immune cells (CD45+) and T cells (CD3+); tumor growth (SW48; 20mg/kg qod): tumors grew slower

With `CN1CC[C@H](c2c(O)cc(O)c3c(=O)cc(-c4ccccc4Cl)oc23)[C@H](O)C1` [flavopiridol] as the compound, how does the IC50 (CDK4) read?
Its IC50 is […].

What about the “reactivation of SYNE1 and MGMT” value (YB5 cells [3]) of the same compound?
Its value is “led to gene reactivation”.

What about the “phosphorylation of RNA-Pol-ll CTD, BRG1 and CDK9 by CDK9” value (CDK9/CyclinT1) of the same compound?
The value was “unphosphorylated after CDK9 inhibition”.

Which “reactivation of SYNE1 and MGMT” value (YB5 cells [3]) does the source give for `NC1CCC(Nc2cc(-c3cccc(NCc4cccc(F)c4)n3)c(Cl)cn2)CC1` (centres unmarked) [iCDK9] here?
The value was “led to gene reactivation”.

From paper PMC6247954 (Cell, 2018)
